TLR9-MyD88 block: inhibitors of TLR9-MyD88 association in cells, primary screen, cell-based, CHO, BLA complementation, fluorescence; Toll-like receptor 9 (Homo sapiens) + Myeloid differentiation primary response protein …; CCF4 FRET ratio; inhibition, % at 4.98 µM; 340,000 compounds, 0.21% hits; AID 504734, 2011;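 active means inhibition above the mean over all tested compounds plus 3 SD, cut at about 21% in these data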
Target sequence (Q99836 whole entry, looked up): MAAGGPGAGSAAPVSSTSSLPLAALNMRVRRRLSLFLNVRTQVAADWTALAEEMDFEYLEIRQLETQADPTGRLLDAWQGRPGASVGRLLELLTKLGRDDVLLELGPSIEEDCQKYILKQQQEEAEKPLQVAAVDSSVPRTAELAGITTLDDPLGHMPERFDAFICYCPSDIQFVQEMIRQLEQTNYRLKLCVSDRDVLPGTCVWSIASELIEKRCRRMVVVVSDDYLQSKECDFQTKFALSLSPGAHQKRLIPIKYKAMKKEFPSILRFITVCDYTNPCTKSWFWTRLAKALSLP
Target sequence (Q9NR96 whole entry, looked up): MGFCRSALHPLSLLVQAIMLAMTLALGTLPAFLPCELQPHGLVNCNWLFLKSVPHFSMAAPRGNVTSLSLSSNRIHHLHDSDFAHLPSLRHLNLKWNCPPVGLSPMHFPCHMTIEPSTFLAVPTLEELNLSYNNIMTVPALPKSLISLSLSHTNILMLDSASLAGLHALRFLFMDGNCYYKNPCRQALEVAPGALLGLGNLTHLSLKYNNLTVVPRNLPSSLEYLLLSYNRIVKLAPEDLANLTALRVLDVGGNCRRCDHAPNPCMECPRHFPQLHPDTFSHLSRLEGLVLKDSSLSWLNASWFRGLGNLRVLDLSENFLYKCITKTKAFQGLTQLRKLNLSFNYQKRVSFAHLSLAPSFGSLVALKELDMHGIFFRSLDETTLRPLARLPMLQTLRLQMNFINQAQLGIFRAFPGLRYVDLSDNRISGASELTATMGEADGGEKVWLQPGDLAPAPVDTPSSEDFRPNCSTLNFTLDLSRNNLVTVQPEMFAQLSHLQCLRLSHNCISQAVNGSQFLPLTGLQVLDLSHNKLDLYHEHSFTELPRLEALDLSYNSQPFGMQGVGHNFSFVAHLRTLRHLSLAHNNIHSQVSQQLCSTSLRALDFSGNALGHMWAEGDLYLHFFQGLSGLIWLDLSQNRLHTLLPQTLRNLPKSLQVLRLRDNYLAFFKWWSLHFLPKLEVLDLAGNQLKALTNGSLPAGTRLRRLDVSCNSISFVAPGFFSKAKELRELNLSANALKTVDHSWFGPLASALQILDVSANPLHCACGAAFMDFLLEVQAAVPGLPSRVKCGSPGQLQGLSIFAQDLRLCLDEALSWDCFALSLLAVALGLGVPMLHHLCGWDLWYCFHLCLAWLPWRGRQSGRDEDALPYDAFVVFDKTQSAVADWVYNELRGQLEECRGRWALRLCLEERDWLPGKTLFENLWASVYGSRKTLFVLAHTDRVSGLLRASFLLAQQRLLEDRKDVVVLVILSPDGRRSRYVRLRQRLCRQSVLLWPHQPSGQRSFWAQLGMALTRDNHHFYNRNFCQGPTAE
NOD2 RIPK2 PPI: NOD2-RIPK2 binding disruptors in cells, primary screen, fluorescence, CHO cells, BLA complementation; Receptor-interacting serine/threonine-protein kinase 2 (Homo sapiens), O43353; CCF4 ratio; inhibition, % at 4.98 µM; 360,000 compounds, 0.38% hits; AID 624267, 2012; in the data active means inhibition above about 21%
MC4R antagonist: MC4R antagonists of cAMP signaling, primary screen, cell-based, TR-FRET, antagonist arm of biased-ligand search | inhibition, % at 6.5 µM | MC4R-expressing cells, MTII-stimulated cAMP, LANCE TR-FRET | 360,000 compounds, 0.48% hits | AID 540295, 2011;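 active means inhibition above its plate's cutoff, the mean of tested wells on that plate plus 3 SD, cut at about 29% in these data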
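Test system: U2OS cells stably expressing human melanocortin 4 receptor (MC4R); also added: Melanotan II challenge; compound: 6.5 µM single dose; timing: 30-min compound preincubation, 1-h Melanotan II challenge, 1-h detection, room temperature; signal: Eu-cAMP/anti-cAMP TR-FRET, emission 671 nm; repeats: one well per compound, no replicates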
NTR1 agonist: agonists of human NTR1, primary screen, imaging, U2OS cells, beta-arrestin-GFP, high content; Neurotensin receptor type 1 (Homo sapiens), P30989; NTR1-U2OS beta-arrestin-GFP spot imaging, agonist mode; 330,000 compounds, 0.17% hits; activation, % at 20 µM;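 active means activation at or above 40% of the spot to cytoplasm intensity ratio, with at least 20 cells analyzed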
TLR4-MyD88 BLA: inhibitors of TLR4-MyD88 association in cells, primary screen, cell-based, HeLa CL3-4, BLA complementation, FRET ratio; AID 861, 2007; 200,000 compounds, 0.18% hits; inhibition, % at 8.4 µM; HeLa CL3-4 TLR4/MyD88 BLA complementation; Toll-like receptor 4 (Homo sapiens) + Myeloid differentiation primary response protein …; in the data active means inhibition above about 25%
MC4R ag barr: MC4R agonists recruiting beta-arrestin, primary screen, cell-based, luminescence, agonist arm of biased-ligand search; U2OS MC4R beta-arrestin complementation; percent of melanotan II response, DMSO zero; Melanocortin receptor 4 (Homo sapiens), P32245; activation, % at 8.9 µM; 360,000 compounds, 0.98% hits; AID 540308, 2011;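 active means activation above a per-plate cutoff, the mean activation of sample wells on that plate plus 3 SD, cut at about 8% in these data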
MC4R barr conf: MC4R beta-arrestin agonists, retest, confirmation, cell-based, luminescence, U2OS. shares compounds with MC4R ag barr. U2OS MC4R beta-arrestin recruitment; scaled DMSO 0%, Melanotan II 100%. activation, % at 8.9 µM. 2,400 compounds, 31% hits. AID 602192, 2012;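 active means mean activation across replicates above the hit cutoff set in the earlier primary screen, cut at about 8% in these data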
MOR DOR agonist: agonists of MOR-DOR heterodimerization, counter-screen for MC4R biased agonist project, cell-based, luminescence. 2,400 compounds, 5.8% hits. AID 602194, 2012. shares compounds with MC4R ag barr. U2OS PathHunter beta-arrestin, beta-gal luminescence; percent of deltorphin B response, DMSO zero. activation, % at 9.2 µM;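 active means mean activation across replicates exceeds the hit threshold derived in the earlier primary screen, cut at about 18% in these data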
Of the large screens only hits and unclear results are named; the others gave an inactive call (follow-up assays come after a bar, where shown). Most compounds without a hit are left out; they make up all but 1.9% or so of the library.

Cc1nnc(SCC(=O)NCc2ccc3c(c2)OCO3)s1	none
CCCCN(C(=O)CC1CCCCC1)c1c(N)n(CCCC)c(=O)[nH]c1=O	none (no result: NTR1 agonist, TLR4-MyD88 BLA)
CNc1ncnc2c1ncn2[C@H]1CN(Cc2ccc(OC)cc2)C[C@@H](CO)O1	none (no result: TLR9-MyD88 block, NTR1 agonist, TLR4-MyD88 BLA)
C=CCn1c(=NC(=O)c2cc(Cl)sc2Cl)sc2cc(S(N)(=O)=O)ccc21	MC4R ag barr 13.8 | MC4R barr conf inactive | MOR DOR agonist inactive
CCCCOc1ccc(/C=N/NC(=S)Nc2cc(C)ccc2C)cc1	MC4R ag barr 12 | MC4R barr conf inactive | MOR DOR agonist inactive
O=C(NC1=NCCS1)c1ccc(Cl)c(S(=O)(=O)N2CCCCC2)c1	none
OC(COc1ccc(F)cc1Cl)CN1CCC(Cc2ccccc2)CC1 (stereo not drawn)	MC4R ag barr 11.1 (no result: TLR4-MyD88 BLA) | MC4R barr conf 9.3 | MOR DOR agonist inactive
CN1C2CCC1/C(=C\c1ccc(F)cc1)C(=O)/C2=C/c1ccc(F)cc1	none
O=C(Nc1cccc(-c2nc3cccnc3s2)c1)C1c2ccccc2Oc2ccccc21	MC4R ag barr 10.5 | MC4R barr conf inactive | MOR DOR agonist inactive
O=C(Cn1nnc(-c2ccc(F)cc2)n1)NC(=O)NC1CCCCC1	MC4R ag barr 9.7 (no result: NTR1 agonist, TLR4-MyD88 BLA) | MC4R barr conf inactive | MOR DOR agonist inactive
Cn1c(SCC(=O)c2ccc3c(c2)Cc2ccccc2-3)nnc1-c1ccccc1	MC4R ag barr 11 | MC4R barr conf 9.4 | MOR DOR agonist inactive
O=C(O)/C=C/C(=O)c1ccc2c(c1)CCc1ccccc1-2	none (no result: TLR4-MyD88 BLA)
Cc1cc(C)c(C)c(S(=O)(=O)N2CCC(C(=O)OCC(=O)NC3CCS(=O)(=O)C3)CC2)c1C (stereo not drawn)	none (no result: TLR4-MyD88 BLA)
CCOc1ccccc1NC(=O)c1cccc(NC(=O)c2ccco2)c1	none
CC(C)c1ccc(NC(=O)COC(=O)/C=C/c2cccc([N+](=O)[O-])c2)cc1	MC4R ag barr 16.0 | MC4R barr conf inactive | MOR DOR agonist inactive
CC(c1ccco1)N(C(=O)c1cc(Cl)cc(Cl)c1)c1ccccn1 (stereo not drawn)	none (no result: TLR4-MyD88 BLA)
O=C(NC1=NCCS1)c1ccccc1	none (no result: TLR4-MyD88 BLA)
COc1cc(NC(=O)c2ccco2)c(C(=O)OCC(=O)Nc2ncc(Cl)cc2Cl)cc1OC	MC4R ag barr 18 | MC4R barr conf inactive | MOR DOR agonist inactive
CCOc1ccc(C(=O)Nc2ccc(NC(=O)c3ccccc3)c(C)c2)cc1[N+](=O)[O-]	MC4R ag barr 12 (no result: TLR4-MyD88 BLA) | MC4R barr conf inactive | MOR DOR agonist inactive
CCOc1ccc(C(=O)Nc2ccc(NC(=O)c3ccco3)c(Cl)c2)cc1Cl	MC4R ag barr 36 | MC4R barr conf inactive | MOR DOR agonist 19
CN(C)S(=O)(=O)c1ccc(NCC2COc3ccccc3O2)c([N+](=O)[O-])c1 (stereo not drawn)	none
O=C(CCc1ccccc1)NC(NC(=S)Nc1ccc(Br)cc1)C(Cl)(Cl)Cl (stereo not drawn)	MC4R ag barr 13 | MC4R barr conf inactive | MOR DOR agonist inactive
